Molecules are shown by their SMILES.

Experimental findings from ChEMBL document CHEMBL1154452, “First synthesis of novel spin-labeled derivatives of camptothecin as potential antineoplastic agents” (Eur J Med Chem, 2008) are described below.

A short description of series [1]: Stability in human plasma assessed as level of lactone form of compound after 2 hrs by HPLC. The series is classed as ADME, cell-free. Particulars: read-out: Activity. The method, boiled down:
(§1)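 Incubated in plasma at 37 °C; aliquots taken at 2, 4, 6, 8 and 24 h. Protein precipitated with cold acetonitrile (-20 °C) and removed by centrifugation. Supernatant stored at -20 °C, then analysed by C-18 HPLC (methanol/water/0.1% acetic acid) with detection at 254 nm. Percent lactone = lactone level at each time point relative to t = 0 h.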

Series [2] in a line: Stability in human plasma assessed as level of lactone form of compound after 4 hrs by HPLC. In kind it is ADME, cell-free. As to conditions: read-out: Activity. The gist of the method: as §1
Series [3] is described as follows: Stability in human plasma assessed as level of lactone form of compound after 6 hrs by HPLC. The series is classed as ADME, cell-free. Particulars: read-out: Activity. The method, boiled down:
as §1

Series [4] is described as follows: Stability in human plasma assessed as level of lactone form of compound after 8 hrs by HPLC. The series is classed as ADME, cell-free. As to conditions: read-out: Activity. The gist of the method: as §1
Series [5] can be described thus: Stability in human plasma assessed as level of lactone form of compound after 24 hrs by HPLC. The series is classed as ADME, cell-free. As to conditions: read-out: Activity. The gist of the method: as §1
Series [6] is described as follows: Stability in mouse plasma assessed as level of lactone form of compound after 2 hrs by HPLC. The series is classed as ADME, cell-free. Particulars: read-out: Activity. The gist of the method:
as §1

A short description of series [7]: Stability in mouse plasma assessed as level of lactone form of compound after 4 hrs by HPLC. In kind it is ADME, cell-free. Particulars: read-out: Activity. The gist of the method: as §1
Series [8] is described as follows: Stability in mouse plasma assessed as level of lactone form of compound after 6 hrs by HPLC. In kind it is ADME, cell-free. Particulars: read-out: Activity. The method, boiled down:
as §1

Series [9] is described as follows: Stability in mouse plasma assessed as level of lactone form of compound after 8 hrs by HPLC. Particulars: read-out: Activity. In kind it is ADME, cell-free. The gist of the method: as §1
Series [10] is described as follows: Stability in mouse plasma assessed as level of lactone form of compound after 24 hrs by HPLC. In kind it is ADME, cell-free. As to conditions: read-out: Activity. The gist of the method: as §1
For the next series, the system named is T-24. The series can be described thus: Growth inhibition of human T24 cells after 4 days by MTT assay. The series is classed as functional. More on the design: concentration or dose not given beside the values. The method, boiled down: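 After 4 days, MTT (5 mg/mL solution) added, 4 h further incubation, formazan dissolved in DMSO, absorbance read at 570 nm. Survival expressed as percent of untreated control wells; inhibition rates derived.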
A general note: Tetrazolium assays rely on reduction of a dye to a coloured formazan, in cell work by metabolically active cells.

On to `CC[C@@]1(OC(=O)CNC(=O)C2=CC(C)(C)N(O)C2(C)C)C(=O)OCc2c1cc1n(c2=O)Cc2cc3ccccc3nc2-1`, for which the remaining at 2 h in series [1] amounted to 78.7%; in [6], 76.3%. For the same compound, the remaining at 4 h in [2] worked out at 65.2%; in [7] it was 57.6%. Moreover, the values for the remaining at 6 h in series [3] and in series [8] were 56.1% and 43.9%, respectively. The remaining at 8 h in series [4] turned out to be 34.4%; in series [9] it was 31.8%. Further, the remaining at 24 h in series [5] was found to be 7.8%; in [10], 10.8%. In the series on T-24, the “inhibition (INH)” value came out at 34.5%.
For `CC[C@@]1(OC(=O)[C@H](CC(C)C)NC(=O)C2=CC(C)(C)N(O)C2(C)C)C(=O)OCc2c1cc1n(c2=O)Cc2cc3ccccc3nc2-1`, the “inhibition (INH)” value in the series with T-24 came to 16.4%.
For `CC[C@@]1(OC(=O)[C@H](C)NC(=O)C2=CC(C)(C)N(O)C2(C)C)C(=O)OCc2c1cc1n(c2=O)Cc2cc3ccccc3nc2-1`, the “inhibition (INH)” value with T-24 was 25.9%.
On to `CC[C@@]1(OC(=O)[C@H](Cc2ccccc2)NC(=O)C2=CC(C)(C)N(O)C2(C)C)C(=O)OCc2c1cc1n(c2=O)Cc2cc3ccccc3nc2-1`, for which the “inhibition (INH)” value with T-24 is 26.4%.
In the case of `CC[C@@]1(OC(=O)[C@H](CCSC)NC(=O)C2=CC(C)(C)N(O)C2(C)C)C(=O)OCc2c1cc1n(c2=O)Cc2cc3ccccc3nc2-1`, in the series on T-24, the “inhibition (INH)” value turned out to be 25.5%.
Turning to `CC[C@@]1(O)C(=O)OCc2c1cc1n(c2=O)Cc2cc3ccccc3nc2-1` [CAMPTOTHECIN], the remaining at 2 h is 61.4% in [1] and 55.1% in [6]. Also, the figures for the remaining at 4 h in series [2] and in series [7] were 28.4% and 40.5%, respectively. The remaining at 6 h was 19.4% in series [3] and 24.5% in [8]. In addition, the results for the remaining at 8 h in [4] and in series [9] were 14.6% and 10.9%, respectively. The remaining at 24 h in [5] stood at 3.8%; in [10] it was 5.3%. Moreover, the “inhibition (INH)” value in the series on T-24 was determined as 15.4%.
With `CCc1c2c(nc3ccc(OC(=O)N4CCC(N5CCCCC5)CC4)cc13)-c1cc3c(c(=O)n1C2)COC(=O)[C@]3(O)CC` [IRINOTECAN], the “inhibition (INH)” value with T-24 is recorded as 23.8%.
